Measurements reported in ChEMBL document CHEMBL3864135, “Synthesis and pharmacological evaluation of functionalized isoindolinones on GABA-activated chloride currents in rat cerebellum granule cells in culture” (Bioorg Med Chem Lett, 2016).

Experiments:
[1] = Solubility of the compound in phosphate buffer at pH 3.2; assay type: physicochemical
[2] = Solubility of the compound in DMSO; assay type: physicochemical
[3] = molecular target: T1, Gamma-aminobutyric acid receptor subunit alpha-1/beta-2/beta-3/gamma-2 (Rattus norvegicus) (UniProt P18508+P62813+P63079+P63138); experiment: Inverse agonist activity at GABA alpha1beta2beta3gamma2 receptor Bzd binding site in Sprague-Dawley rat cerebellar granule cells assessed as decrease in GABA-activated chloride currents at 1 uM by whole-cell patch clamp technique relative to control
Summary of the method: (§1)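 Whole-cell patch clamp on cultured rat cerebellar granule cells. Peak, rapidly desensitizing chloride current evoked by 10 μM GABA, recorded with and without test compound. Compounds applied at 1 μM, or at 0.47 μM where solubility limited. Change expressed as percent of the current with GABA alone (E %), mean ± SEM. Student's t-test against GABA alone.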

[4] = Solubility of the compound in ethanol; assay type: physicochemical
[5] = Solubility of the compound in water; assay type: physicochemical; conditions: buffer
[6] = molecular target: T1, Gamma-aminobutyric acid receptor subunit alpha-1/beta-2/beta-3/gamma-2 (Rattus norvegicus); experiment: Agonist activity at GABA alpha1beta2beta3gamma2 receptor Bzd binding site in Sprague-Dawley rat cerebellar granule cells assessed as increase in GABA-activated chloride currents at 1 uM by whole-cell patch clamp technique relative to control; summary of the method: as §1
[7] = Drug metabolism assessed as decarboxylated metabolite formation; assay type: ADME
[8] = molecular target: T1, Gamma-aminobutyric acid receptor subunit alpha-1/beta-2/beta-3/gamma-2 (Rattus norvegicus); experiment: Inverse agonist activity at GABA alpha1beta2beta3gamma2 receptor Bzd binding site in Sprague-Dawley rat cerebellar granule cells assessed as decrease in GABA-activated chloride currents at 0.47 uM by whole-cell patch clamp technique relative to control; summary of the method: as §1

SMILES	solubility [1]	solubility [2]	Efficacy [3] [%]	solubility [4]	solubility [5]	Efficacy [6] [%]	Drug metabolism [7] [%ID]	Efficacy [8] [%]
Cl.O=C(CC1c2ccccc2C(=O)N1c1ccc([N+](=O)[O-])cn1)N1CCN(c2ccccc2)CC1 (stereo not given)	Soluble	Soluble	27	Soluble	Soluble			
Cl.O=C(CC1c2ccccc2C(=O)N1c1ccc([N+](=O)[O-])cn1)N1CCN(c2ccc(Cl)cc2)CC1 (stereo not given)	Soluble	Soluble	36	Soluble	Soluble			
CN1CCN(C(=O)CC2c3ccccc3C(=O)N2c2ccc(Br)cn2)CC1.Cl (stereo not given)	Soluble	Soluble		Soluble	Soluble	26		
CN1CCN(C(=O)CC2c3ccccc3C(=O)N2c2ccccn2)CC1.Cl (stereo not given)	Soluble	Soluble		Soluble	Soluble	20		
CN1CCN(C(=O)CC2c3ccccc3C(=O)N2c2ccc([N+](=O)[O-])cn2)CC1.Cl (stereo not given)	Soluble	Soluble		Soluble	Soluble	34		
Cl.O=C(CC1c2ccccc2C(=O)N1c1ccc([N+](=O)[O-])cn1)N1CCN(c2ccc(F)cc2)CC1 (stereo not given)	Soluble	Soluble		Soluble	Soluble			
Cc1ccc(N2C(=O)c3ccccc3C2CC(=O)N2CCN(C)CC2)nc1.Cl (stereo not given)	Soluble	Soluble		Soluble	Soluble	21		
CN1CCN(C(=O)OC2c3nccnc3C(=O)N2c2ccc(Cl)cn2)CC1 (stereo not given) [ZOPICLONE]						58	50	
Cc1ccc(N2CCN(C(=O)CC3c4ccccc4C(=O)N3c3ccc([N+](=O)[O-])cn3)CC2)cc1.Cl (stereo not given)	Soluble	Insoluble		Soluble	Soluble			
CN1CCN(C(=O)CC2c3ccccc3C(=O)N2c2ccc(N)cn2)CC1.Cl (stereo not given)	Soluble	Insoluble		Soluble	Soluble			23
COc1ccc(N2CCN(C(=O)CC3c4ccccc4C(=O)N3c3ccc([N+](=O)[O-])cn3)CC2)cc1.Cl (stereo not given)	Soluble	Soluble	21	Soluble	Soluble			
CN1CCN(C(=O)CC2c3ccccc3C(=O)N2c2ccc(Cl)cn2)CC1.Cl (stereo not given)	Soluble	Soluble		Soluble	Soluble	18		
